Test results as given in paper PMC3268193 (British Journal of Pharmacology, 2012).
Positions count from the first letter of the chain named. “Also recorded” adds a separate entry of the source.

Tests used:
[1] = target: Dictyostelium P2X receptors; conditions: read-out: EC50 for ATP; ref Ludlow et al., 2009; cited from earlier work
P2X1 Del mutant receptor = experiment: Two-electrode voltage clamp, deletion mutant P2X1 Del; type: cell-based, human; conditions: ATP 100 µM, up to 10 mM
Procedure, shortened: (§1)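 Human P2X1 deletion-mutant cRNA made by T7 in vitro transcription and injected into stage V Xenopus laevis oocytes. Oocytes kept at 18°C in ND96 (pH 7.5, with gentamicin) and recorded 2–6 days later. Two-electrode voltage clamp at −60 mV, with 1.8 mM BaCl2 replacing CaCl2 in the bath.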

[2] = target: T1, P2X2 receptor mutant D136K (Homo sapiens, UniProt Q9UBL9, D148K); experiment: Two-electrode voltage clamp, P2X2 mutant D136K; type: cell-based; conditions: read-out: ATP EC50
T1 sequence (Q9UBL9 1-471 D148K): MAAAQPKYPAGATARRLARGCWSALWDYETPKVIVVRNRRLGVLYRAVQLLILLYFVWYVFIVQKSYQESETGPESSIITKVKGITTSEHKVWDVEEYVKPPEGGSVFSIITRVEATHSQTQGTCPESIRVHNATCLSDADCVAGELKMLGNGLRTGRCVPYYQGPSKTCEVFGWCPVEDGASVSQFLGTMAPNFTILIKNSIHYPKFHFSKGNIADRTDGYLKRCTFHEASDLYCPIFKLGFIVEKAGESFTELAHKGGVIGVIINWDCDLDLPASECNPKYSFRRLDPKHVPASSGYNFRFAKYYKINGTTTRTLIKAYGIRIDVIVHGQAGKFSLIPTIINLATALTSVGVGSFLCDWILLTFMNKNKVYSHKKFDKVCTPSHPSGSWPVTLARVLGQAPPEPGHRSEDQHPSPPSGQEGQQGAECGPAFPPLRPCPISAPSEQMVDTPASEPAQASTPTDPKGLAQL

human P2X2 receptor WT = target: T2, human P2X2 receptor WT (Homo sapiens, UniProt Q9UBL9); experiment: Two-electrode voltage clamp, WT P2X2 receptor in Xenopus oocytes; type: cell-based; conditions: P2X2 WT
T2 sequence (Q9UBL9 1-471): T1 sequence (Q9UBL9 1-471 D148K) with K148D

human P2X1 receptor WT = target: T3, human P2X1 receptor WT (Homo sapiens, UniProt P51575); experiment: Two-electrode voltage clamp, WT P2X1 receptor in Xenopus oocytes; type: cell-based
T3 sequence (P51575 1-399): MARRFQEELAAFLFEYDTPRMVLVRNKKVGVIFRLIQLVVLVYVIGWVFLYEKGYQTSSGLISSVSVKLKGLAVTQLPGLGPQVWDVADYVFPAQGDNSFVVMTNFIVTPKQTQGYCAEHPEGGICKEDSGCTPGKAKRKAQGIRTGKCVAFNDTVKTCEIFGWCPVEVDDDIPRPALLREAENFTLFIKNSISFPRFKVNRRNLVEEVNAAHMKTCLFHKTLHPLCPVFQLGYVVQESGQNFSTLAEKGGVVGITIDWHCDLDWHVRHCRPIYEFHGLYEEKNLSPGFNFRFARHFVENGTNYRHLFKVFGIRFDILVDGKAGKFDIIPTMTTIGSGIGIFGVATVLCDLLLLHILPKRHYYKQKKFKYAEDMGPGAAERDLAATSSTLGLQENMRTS

P2X1 Cys2(1-6) chimera = target: T4, P2X1 Cys2(1-6) chimera (Homo sapiens, UniProt P51575, A118P/A137L/A141G/A151Y/D154G/DEL120-123/E128S/F152Y/G124S/G131D/I144L/I161V/INS125RVHNAT/INS150P/K127L/K136E/K138D/K140L/K148R/N153Q/P134A/Q142N/R139M/S130A/T133V/T155P/V156S); experiment: Two-electrode voltage clamp, chimera P2X1 Cys2; type: cell-based; conditions: P2X1 Cys2(1-6)
T4 sequence (P51575 with tags, fused parts or gaps A118P/DEL120-123/G124S/INS125RVHNAT/K127L/E128S/S130A/G131D/T133V/P134A/K136E/A137L/K138D/R139M/K140L/A141G/Q142N/I144L/K148R/INS150P/A151Y/F152Y/N153Q/D154G/T155P/V156S/I161V): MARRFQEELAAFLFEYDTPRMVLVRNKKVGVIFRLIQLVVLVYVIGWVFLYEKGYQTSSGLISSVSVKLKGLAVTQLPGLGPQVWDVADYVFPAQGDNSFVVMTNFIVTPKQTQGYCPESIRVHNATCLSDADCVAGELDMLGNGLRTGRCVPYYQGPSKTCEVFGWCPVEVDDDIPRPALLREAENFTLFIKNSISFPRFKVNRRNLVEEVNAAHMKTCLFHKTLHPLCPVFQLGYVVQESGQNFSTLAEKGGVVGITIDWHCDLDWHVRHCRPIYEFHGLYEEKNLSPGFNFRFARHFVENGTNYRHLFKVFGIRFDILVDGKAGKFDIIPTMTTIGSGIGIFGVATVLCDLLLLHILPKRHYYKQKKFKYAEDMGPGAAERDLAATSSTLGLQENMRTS

DelD P2X1 receptor = target: T5, DelD P2X1 receptor (Homo sapiens, UniProt P51575, D154F/DEL118-152/DEL160-165/K157P/V156D); experiment: Two-electrode voltage clamp, deletion mutant DelD P2X1; type: cell-based; conditions: ATP up to 10 mM
T5 sequence (P51575 with tags, fused parts or gaps DEL118-152/D154F/V156D/K157P/DEL160-165): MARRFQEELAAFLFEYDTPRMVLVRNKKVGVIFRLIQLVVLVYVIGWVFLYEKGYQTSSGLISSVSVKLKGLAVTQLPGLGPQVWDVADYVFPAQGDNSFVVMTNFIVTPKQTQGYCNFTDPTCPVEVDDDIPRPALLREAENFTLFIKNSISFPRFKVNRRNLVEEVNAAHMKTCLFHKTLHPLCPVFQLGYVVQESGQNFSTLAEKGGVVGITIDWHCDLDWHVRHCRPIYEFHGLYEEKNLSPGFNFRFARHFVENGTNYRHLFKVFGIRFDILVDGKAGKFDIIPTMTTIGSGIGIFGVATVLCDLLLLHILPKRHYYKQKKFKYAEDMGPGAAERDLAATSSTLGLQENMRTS
Procedure, shortened: as §1

EC50 [2]: 3.87 µM
Decay of current (human P2X2 receptor WT; 100 µM ATP, 3 s application): no decay at end of 3 s pulse
EC50 (human P2X2 receptor WT; read-out: ATP EC50): ~10 µM
Decay Time (human P2X1 receptor WT; P2X1 WT, 100% to 50% decay of current): 495 ± 45 ms
Peak amplitude of inward current (human P2X1 receptor WT; WT P2X1, ATP 100 µM, n = 12): −9188 ± 590 nA
EC50 (human P2X1 receptor WT; read-out: ATP EC50, P2X1 WT): ~0.75 µM
Decay Time (P2X1 Cys2(1-6) chimera; 100% to 50% decay): 1305 ± 176 ms
EC50 (P2X1 Cys2(1-6) chimera; read-out: ATP EC50): ~3 µM
ATP-evoked current (DelD P2X1 receptor): little or no response
SMILES: Nc1ncnc2c1ncn2[C@@H]1O[C@H](COP(=O)(O)OP(=O)(O)OP(=O)(O)O)[C@@H](O)[C@H]1O [ATP]
EC50 [1]: 100 to 500 µM
ATP-evoked current (P2X1 Del mutant receptor): barely detectable inward currents; also recorded: ineffective
